Experiments:
[1] = molecular target: T1, Prostaglandin G/H synthase 1 (Ovis aries) (UniProt P05979); test: Inhibition of sheep COX-1 at 20 uM by cayman colorimetric assay
T1 sequence (whole entry): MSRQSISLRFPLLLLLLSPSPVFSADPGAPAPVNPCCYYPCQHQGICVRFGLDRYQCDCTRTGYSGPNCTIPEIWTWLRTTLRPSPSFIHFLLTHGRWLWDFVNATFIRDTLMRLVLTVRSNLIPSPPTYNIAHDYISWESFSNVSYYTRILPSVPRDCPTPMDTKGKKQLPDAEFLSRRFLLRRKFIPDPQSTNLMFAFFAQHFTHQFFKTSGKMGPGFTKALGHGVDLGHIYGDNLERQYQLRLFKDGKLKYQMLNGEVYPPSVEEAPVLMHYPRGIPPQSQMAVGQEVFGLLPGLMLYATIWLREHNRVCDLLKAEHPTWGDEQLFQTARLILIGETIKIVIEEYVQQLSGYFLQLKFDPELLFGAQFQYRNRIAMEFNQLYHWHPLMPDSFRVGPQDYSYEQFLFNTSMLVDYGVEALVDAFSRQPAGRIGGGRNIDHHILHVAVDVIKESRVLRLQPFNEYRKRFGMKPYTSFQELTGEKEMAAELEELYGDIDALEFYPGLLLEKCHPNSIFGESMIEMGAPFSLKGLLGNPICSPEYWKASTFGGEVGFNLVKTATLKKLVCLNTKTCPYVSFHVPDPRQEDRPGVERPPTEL
Method in brief: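 Ovine COX-1 activity measured with a commercial ovine COX-1/COX-2 inhibitor screening kit, with calculations done per the kit guidelines. Each value is the mean of two determinations.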

Ovis aries = species on record: Ovis aries; test: Selectivity ratio of inhibition for sheep COX-1 to inhibition for sheep COX-2 at 20 uM
Rattus norvegicus [2] = test: Antiinflammatory activity in rat assessed as inhibition of carrageenan-induced paw edema at 50 mg/kg, po measured after 90 min by Plethysmograph; format: functional; conditions: 1.5 h
Method in brief: (§1)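 Rats randomly grouped, six per group, housed at 25 °C with a 12 h light/dark cycle and acclimatized one week. Test compounds given orally at 50 mg/kg with CMC-Na as vehicle, and indomethacin 10 mg/kg as standard. Edema induced by 0.1 ml carrageenan solution injected into the hind paw. Paw volume measured by mercury-displacement plethysmograph before and 90, 180, 270 and 360 min after injection. % edema inhibition calculated from test and control paw volumes before and after carrageenan. Results given as mean ± SEM.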

Rattus norvegicus [3] = test: Antiinflammatory activity in rat assessed as inhibition of carrageenan-induced paw edema at 50 mg/kg, po measured after 180 min by Plethysmograph; format: functional; conditions: 3 h; method in brief: as §1
Rattus norvegicus [4] = test: Antiinflammatory activity in rat assessed as inhibition of carrageenan-induced paw edema at 50 mg/kg, po measured after 270 min by Plethysmograph; format: functional; conditions: 4.5 h; method in brief: as §1
Rattus norvegicus [5] = test: Antiinflammatory activity in rat assessed as inhibition of carrageenan-induced paw edema at 50 mg/kg, po measured after 360 min by Plethysmograph; format: functional; conditions: 6 h; method in brief: as §1
Rattus norvegicus [6] = test: Toxicity in albino Wistar rat assessed as ulcerogenic activity measuring gastric ulcer lesion index at 100 mg/kg, po once daily for four consecutive days; format: organism-based, Stomach; design: dose 100 mg/kg, route oral; conditions: in vivo
Method in brief: (§2)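 Wistar albino rats (150–200 g, either sex, fasted) were randomized into groups of 10 and dosed orally once daily for four days alongside a vehicle control group. Rats were killed under deep ether anaesthesia and stomachs removed, opened along the greater curvature, and examined under a dissecting microscope for lesions or bleeding. Ulcer lesion index is given in cm.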

Rattus norvegicus [7] = test: Toxicity in albino Wistar rat assessed as ulcerogenic activity measuring gastric ulcer lesion index at 10 mg/kg, po once daily for four consecutive days; format: organism-based, Stomach; design: dose 10 mg/kg, route oral; conditions: in vivo; method in brief: as §2
Rattus norvegicus [8] = test: Toxicity in albino Wistar rat assessed as ulcerogenic activity measuring gastric ulcer lesion index at 50 mg/kg, po once daily for four consecutive days; format: organism-based, Stomach; design: dose 50 mg/kg, route oral; conditions: in vivo; method in brief: as §2
Rattus norvegicus [9] = species on record: Rattus norvegicus; test: animal or person; conditions: po, 1.5 h, read-out: INH
Rattus norvegicus [10] = species on record: Rattus norvegicus; test: animal or person; conditions: po, 3 h, read-out: INH
Rattus norvegicus [11] = species on record: Rattus norvegicus; test: animal or person; conditions: po, 4.5 h, read-out: INH
Rattus norvegicus [12] = species on record: Rattus norvegicus; test: animal or person; conditions: po, 6 h, read-out: INH

Structure (SMILES) | inhibition [1] | Selectivity ratio (Ovis aries) | inhibition in vivo at 50 mg/kg (Rattus norvegicus [2]) | inhibition in vivo at 50 mg/kg (Rattus norvegicus [3]) | inhibition in vivo at 50 mg/kg (Rattus norvegicus [4]) | inhibition in vivo at 50 mg/kg (Rattus norvegicus [5]) | Activity (Rattus norvegicus [6]) | Activity (Rattus norvegicus [7]) | Activity (Rattus norvegicus [8]) | inhibition in vivo at 10 mg/kg (Rattus norvegicus [9]) | inhibition in vivo at 10 mg/kg (Rattus norvegicus [10]) | inhibition in vivo at 10 mg/kg (Rattus norvegicus [11]) | inhibition in vivo at 10 mg/kg (Rattus norvegicus [12])
COc1ccc(-c2nc3ccccc3c(=O)n2-c2ccc(S(C)(=O)=O)cc2)cc1 | 24% | 0.471 | 35% | 38% | 42% | 46% | – | – | – | – | – | – | –
COc1ccc(-c2nc3cc(F)ccc3c(=O)n2-c2ccc(S(C)(=O)=O)cc2)cc1 | 29% | 0.453 | 31% | 34% | 36% | 39% | – | – | – | – | – | – | –
COc1ccc(-c2nc3cc(F)ccc3c(=O)n2-c2ccc(SC)cc2)cc1 | – | – | 31% | 34% | 37% | 40% | – | – | – | – | – | – | –
CSc1ccc(-n2c(-c3ccccc3)nc3ccccc3c2=O)cc1 | 12% | 0.3 | 29% | 32% | 34% | 38% | – | – | – | – | – | – | –
COc1ccc(-c2nc3ccc(Br)cc3c(=O)n2-c2ccc(SC)cc2)cc1 | – | – | 32% | 35% | 39% | 42% | – | – | – | – | – | – | –
CSc1ccc(-n2c(-c3ccccc3)nc3cc(Cl)ccc3c2=O)cc1 | – | – | 31% | 32% | 34% | 39% | – | – | – | – | – | – | –
CSc1ccc(-n2c(-c3ccccc3)nc3cc(F)ccc3c2=O)cc1 | – | – | 29% | 36% | 39% | 40% | – | – | – | – | – | – | –
CS(=O)(=O)c1ccc(-n2c(-c3ccccc3)nc3cc(Cl)ccc3c2=O)cc1 | 0% | – | 32% | 37% | 42% | 45% | 0 cm | – | – | – | – | – | –
CSc1ccc(-n2c(-c3ccccc3)nc3ccc(Br)cc3c2=O)cc1 | – | – | 30% | 33% | 35% | 39% | – | – | – | – | – | – | –
CS(=O)(=O)c1ccc(-n2c(-c3ccccc3)nc3cc(F)ccc3c2=O)cc1 | 15% | 0.238 | 30% | 34% | 39% | 41% | – | – | – | – | – | – | –
CS(=O)(=O)c1ccc(-n2c(-c3ccccc3)nc3ccccc3c2=O)cc1 | 13% | 0.31 | 30% | 33% | 36% | 39% | – | – | – | – | – | – | –
COc1ccc(-c2nc3cc(Cl)ccc3c(=O)n2-c2ccc(S(C)(=O)=O)cc2)cc1 | 12% | 0.167 | 37% | 38% | 41% | 43% | – | – | – | – | – | – | –
COc1ccc2c(c1)c(CC(=O)O)c(C)n2C(=O)c1ccc(Cl)cc1 [INDOMETHACIN] | – | – | – | – | – | – | – | 1.42 cm | 11.48 cm | 41% | 58% | 49% | 13%
COc1ccc(-c2nc3cc(Cl)ccc3c(=O)n2-c2ccc(SC)cc2)cc1 | – | – | 36% | 38% | 43% | 47% | – | – | – | – | – | – | –
COc1ccc(-c2nc3ccccc3c(=O)n2-c2ccc(SC)cc2)cc1 | 30% | 0.536 | 30% | 34% | 38% | 40% | – | – | – | – | – | – | –
CS(=O)(=O)c1ccc(-n2c(-c3ccccc3)nc3ccc(Br)cc3c2=O)cc1 | 4% | 0.04 | 38% | 40% | 44% | 49% | 0 cm | – | – | – | – | – | –
COc1ccc(-c2nc3ccc(Br)cc3c(=O)n2-c2ccc(S(C)(=O)=O)cc2)cc1 | 7% | 0.106 | 39% | 41% | 49% | 54% | – | – | – | – | – | – | –

— ChEMBL document CHEMBL1811843, “Analogue-based design, synthesis and molecular docking analysis of 2,3-diaryl quinazolinones as non-ulcerogenic anti-inflammatory agents” (Bioorg Med Chem, 2011)
